Test results published in ChEMBL document CHEMBL1127556, “Synthesis and topical antiinflammatory and antiallergic activities of antioxidant o-aminophenol derivatives” (J Med Chem, 1994).
Values after ≈ are worked out from the molar mass of the structure shown.

How the values were obtained:
[1] = system: Mus musculus; experiment: Evaluated for its inhibitory effects on 12-O-tetradecanoylphorbol-13-acetate (TPA) -induced edema in mouse ear at a dose of 100 ug/site; type: functional
Summary of the method: (§1)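 Male ICR mice, 30–40 g, 10–15 per group. Test compound applied in 25 μL acetone/pyridine/water 97:2:1 containing TPA (200 μg/mL) to the inner surface of one ear. Killed with CO2 5 h later; 6-mm ear punch weighed wet for edema. ED50 taken from three-point dose titration curves.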

[2] = system: Mus musculus; experiment: Inhibitory effects on arachidonic acid (AA) induced mouse ear edema at a dose of 100 ug/ear; type: functional
Summary of the method: (§2)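 Male ICR mice (30–40 g, 10–15 per group). Compound in 25 μL acetone/pyridine/water 97:2:1 with arachidonic acid (50 mg/mL) applied to inner surface of one ear. After 1 h, CO2 sacrifice, 6-mm disk punched, edema measured as change in wet weight versus controls.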

[3] = species on record: Rattus norvegicus; experiment: Evaluated for its antioxidative effect using the thiobarbituric acid (TBA) method in rat; type: functional
Summary of the method: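 Test sample in 67 mM phosphate buffer pH 7.4 mixed with 10% male Wistar rat (300–400 g) forebrain homogenate. Shaken 1 h at 37 °C, deproteinated with 20% TCA. Supernatant heated 10 min at 100 °C with 1.2% thiobarbiturate; absorbance read at 532 nm.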

[4] = species on record: Rattus norvegicus; experiment: Inhibitory effects on passive cutaneous anaphylaxis in rats at a dose of 1 mg/site; type: functional
Summary of the method: (§3)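 Male SD rats, eight per group, sensitized intradermally at two dorsal sites with 0.05 mL anti-ovalbumin rat IgE serum diluted 1:8 in 0.9% saline. Compound applied topically to those sites 5 h before iv challenge 48 h later with 2 mg ovalbumin plus 5 mg Evans blue in 1 mL. Extravasated dye measured 30 min later; percent inhibition versus control group.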

[5] = species on record: Mus musculus; experiment: Inhibitory effects on delayed type hypersensitive reaction in mouse ears at a dose of 300 ug/site; type: functional
Summary of the method: (§4)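 ICR mice, 10 or 12 per group, sensitized by abdominal swabbing with 0.1 mL antigen in acetone (7% picryl chloride or 1% OXA). DTH response assessed in mouse ears.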

[6] = system: Cavia porcellus; experiment: Compound was evaluated for maximization test in guinea pigs and the edema was observed for the experiment 0; type: functional
Summary of the method: (§5)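 Maximization test in guinea pigs with the dorsal neck region clipped and then shaved. Skin reactions were read at 24 and 48 h. Erythema was graded 0–4 and edema 0–3, and values are counts of animals at each grade. Groups held 6 animals, or 4 in the control-paired group.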

[7] = system: Cavia porcellus; experiment: Compound was evaluated for maximization test in guinea pigs and the edema was observed for the experiment 2;4/4; type: functional; summary of the method: as §5
[8] = system: Cavia porcellus; experiment: Compound was evaluated for maximization test in guinea pigs and the edema was observed for the experiment 3; type: functional; summary of the method: as §5
[9] = species on record: Cavia porcellus; experiment: Compound was evaluated for maximization test in guinea pigs and the erythema was observed for the experiment 4;0/2; type: functional; summary of the method: as §5
[10] = system: Cavia porcellus; experiment: Compound was evaluated for maximization test in guinea pigs and the edema was observed for the experiment 1; type: functional; summary of the method: as §5
[11] = species on record: Cavia porcellus; experiment: Compound was evaluated for maximization test in guinea pigs and the erythema was observed for the experiment 0; type: functional; summary of the method: as §5
[12] = species on record: Cavia porcellus; experiment: Compound was evaluated for maximization test in guinea pigs and the erythema was observed for the experiment 1; type: functional; summary of the method: as §5
[13] = species on record: Cavia porcellus; experiment: Compound was evaluated for maximization test in guinea pigs and the erythema was observed for the experiment 2;3/0; type: functional; summary of the method: as §5
[14] = species on record: Cavia porcellus; experiment: Compound was evaluated for maximization test in guinea pigs and the erythema was observed for the experiment 3;1/2; type: functional; summary of the method: as §5
[15] = species on record: Oryctolagus cuniculus; experiment: Compound was evaluated for primary irritation test by applying at the abraded site and the average score was reported. Number of animals tested =6; type: toxicity, organism-based; settings: rabbit, in vivo, topical_or_ocular
Summary of the method: (§6)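 Rabbit backs shaved and depilated; 0.5 g compound applied to four sites (two intact, two abraded) under gauze for 24 h. Sites examined grossly 24 and 72 h after removing covering; scored by Draize method.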

[16] = species on record: Oryctolagus cuniculus; experiment: Compound was evaluated for primary irritation test by applying at the intact site and the average score was reported. Number of animals tested =6; type: toxicity, organism-based; settings: rabbit, in vivo, topical_or_ocular; summary of the method: as §6
[17] = species on record: Mus musculus; experiment: Compound was evaluated for its effective dose to inhibit oxazolone- induced delayed type hypersensitivity; type: functional; summary of the method: as §4
[18] = species on record: Mus musculus; experiment: Compound was evaluated for its effective dose to inhibit picryl chloride induced delayed type hypersensitivity; type: functional; summary of the method: as §4
[19] = system: Mus musculus; experiment: Compound was evaluated for its inhibitory effects on 12-O-tetradecanoylphorbol-13-acetate -induced edema; type: functional; summary of the method: as §1
[20] = system: Mus musculus; experiment: Compound was evaluated for its inhibitory effects on arachidonic acid induced ear edema at a dose of 100 (ug / ear); type: functional; summary of the method: as §2
[21] = species on record: Rattus norvegicus; experiment: Compound was evaluated for its inhibitory effects on passive cutaneous anaphylaxis in rats at a dose of 2.5 mg/site; type: functional; summary of the method: as §3
[22] = species on record: Rattus norvegicus; experiment: Compound was evaluated for its inhibitory effects on passive cutaneous anaphylaxis in rats at a dose of 1 mg/site; type: functional; summary of the method: as §3
[23] = species on record: Rattus norvegicus; experiment: Compound was evaluated for its inhibitory effects on passive cutaneous anaphylaxis in rats at a dose of 1 (mg / site).; type: functional; summary of the method: as §3
[24] = species on record: Rattus norvegicus; experiment: Compound was evaluated for its inhibitory effects on passive cutaneous anaphylaxis in rats at a dose of 2.5 (mg / site).; type: functional; summary of the method: as §3
[25] = species on record: Mus musculus; experiment: Compound was evaluated for its effective dose to inhibit oxazolone- induced delayed type hypersensitivity
[26] = system: Mus musculus; experiment: Compound was evaluated for its inhibitory effects on 12-O-tetradecanoylphorbol-13-acetate -induced edema.
[27] = species on record: Mus musculus; experiment: Compound was evaluated for its effective dose to inhibit picryl chloride induced delayed type hypersensitivity.
[28] = system: Mus musculus; experiment: Compound was evaluated for its inhibitory effects on arachidonic acid induced ear edema at a dose of 100 (ug / ear)
[29] = system: Mus musculus; experiment: Compound was evaluated for its inhibitory effects on 12-O-tetradecanoylphorbol-13-acetate (TPA) -induced edema in mouse ear at a dose of 100 ug/site; type: functional; summary of the method: as §1
[30] = system: Mus musculus; experiment: Compound was evaluated for its inhibitory effects on arachidonic acid (AA) induced mouse ear edema at a dose of 100 ug/ear; type: functional; summary of the method: as §2
[31] = species on record: Mus musculus; experiment: Compound was evaluated for its inhibitory effects on delayed type hypersensitive reaction in mouse ears at a dose of 300 ug/site; type: functional; summary of the method: as §4

Row | Compound | Inhibition [1] | Inhibition [2] | IC50 [3] | Inhibition [4] | Inhibition [5] | further results
1 | Cc1ccc(O)c(NCCCN2CCCN(C(c3ccccc3)c3ccc(Cl)cc3)CC2)c1 (stereo not drawn) | 87% | 50.3% | 0.013 µg/mL (≈ 0.028 µM) | 36.4% |  | 
2 | Cc1ccc(O)c(N(CCCN2CCC(C(O)(c3ccccc3)c3ccc(Cl)cc3)CC2)C(C)C)c1 (stereo not drawn) | 89.3% | 48.5% | 1 µg/mL (≈ 1.97 µM) | 48.3% | 18.7% | 
3 | O=[N+]([O-])c1ccc(Cl)c([N+](=O)[O-])c1 |  |  |  |  |  | Edema [6]: 0; Edema [7]: 4; Edema [8]: 0; Erythema [9]: 0; Edema [10]: 0; Erythema [11]: 0; Erythema [12]: 0; Erythema [13]: 3; Erythema [14]: 1
4 | Cc1ccc(O)c(N(CCCN2CCC(C(O)(c3ccccc3)c3ccccc3)CC2)C(C)C)c1 | 39.2% |  | 0.79 µg/mL (≈ 1.67 µM) |  |  | 
5 | Cc1ccc(O)c(NCCCN2CCN(C(c3ccccc3)c3ccc(Cl)cc3)CC2)c1 (stereo not drawn) |  | 67.7% | 0.12 µg/mL (≈ 0.267 µM) | 48.5% | 62% | Average score [15]: 0; Average score [16]: 0
6 | Cc1ccc(O)c(NCCCN2CCN(C(c3ccc(F)cc3)c3ccc(F)cc3)CC2)c1 |  | 51% | 0.1 µg/mL (≈ 0.221 µM) | 31.7% | 79.2% | ED50 [17]: 47.8 µg/mL (≈ 106 µM); ED50 [18]: 52.9 µg/mL (≈ 117 µM); ED50 [19]: 47 µg/mL (≈ 104 µM); ED50 [20]: 107.9 µg/mL (≈ 239 µM); Average score [15]: 0; Average score [16]: 0; Inhibition [21]: 51.9%
7 | Cc1ccc(O)c(N(CCCN2CCN(C(c3ccc(F)cc3)c3ccc(F)cc3)CC2)C(C)C)c1 | 24.2% |  | 1.2 µg/mL (≈ 2.43 µM) |  |  | 
8 | Cc1ccc(O)c(NCCCN2CCC(OC(c3ccc(F)cc3)c3ccc(F)cc3)CC2)c1 | 61.8% | 49.8% | 0.028 µg/mL (≈ 0.06 µM) | 39% | 59.3% | 
9 | Cc1ccc(O)c(N(CCCN2CCN(C(c3ccccc3)c3ccccc3)CC2)C(C)C)c1 | 42.6% |  | 0.29 µg/mL (≈ 0.634 µM) |  |  | 
10 | Cc1ccc(O)c(NCCN2CCN(C(c3ccccc3)c3ccccc3)CC2)c1 | 75.3% | 48.1% | 0.045 µg/mL (≈ 0.112 µM) | 32.8% | 62% | 
11 | Cc1ccc(O)c(N(C)CCCN2CCN(C(c3ccccc3)c3ccc(Cl)cc3)CC2)c1 (stereo not drawn) | 51.8% |  | 0.27 µg/mL (≈ 0.582 µM) |  |  | 
12 | Cc1ccc(O)c(N(C)CCCN2CCN(C(c3ccccc3)c3ccccc3)CC2)c1 | 50.9% |  | 0.3 µg/mL (≈ 0.698 µM) |  |  | 
13 | CC(C)(C)c1ccc(O)c(NCCCN2CCN(C(c3ccccc3)c3ccc(Cl)cc3)CC2)c1 (stereo not drawn) | 82.4% | 38% | 0.068 µg/mL (≈ 0.138 µM) | 12.6% | 60.6% | 
14 | CC(C)N(CCCN1CCN(C(c2ccccc2)c2ccc(Cl)cc2)CC1)c1cc(C(C)(C)C)ccc1O (stereo not drawn) | 40.3% |  | 0.39 µg/mL (≈ 0.73 µM) |  |  | 
15 | Cc1ccc(O)c(NCCCN2CCN(C(c3ccc(Cl)cc3)c3ccc(Cl)cc3)CC2)c1 | 58.2% |  | 0.48 µg/mL (≈ 0.991 µM) |  |  | 
16 | Cc1ccc(O)c(NCCCN2CCN(C(c3ccccc3)c3ccccc3)CC2)c1 |  | 51% | 0.038 µg/mL (≈ 0.0914 µM) | 11.2% | 79.3% | 
17 | Cc1ccc(O)c(N(CCCN2CCN(C(c3ccccc3)c3ccc(Cl)cc3)CC2)C(C)C)c1 (stereo not drawn) | 44.4% |  | 0.44 µg/mL (≈ 0.894 µM) |  |  | 
18 | Cc1ccc(O)c(N(CCCN2CCN(C(c3ccc(Cl)cc3)c3ccc(Cl)cc3)CC2)C(C)C)c1 | 26.4% |  | 2.2 µg/mL (≈ 4.18 µM) |  |  | 
19 | Cc1ccc(O)c(NCCCN2CCC(OC(c3ccccc3)c3ccccc3)CC2)c1 |  | 61.8% | 0.036 µg/mL (≈ 0.0836 µM) |  | 28.1% | Inhibition [22]: 28.3%
20 | Cc1ccc(O)c(NCCCN2CCC(C(O)(c3ccc(F)cc3)c3ccc(F)cc3)CC2)c1 | 86.9% |  | 0.025 µg/mL (≈ 0.0536 µM) | 25.4% |  | 
21 | Cc1ccc(O)c(NCCCN2CCC(C(O)(c3ccccc3)c3ccc(Cl)cc3)CC2)c1 (stereo not drawn) | 97.5% | 43.7% | 0.041 µg/mL (≈ 0.0882 µM) | 39.2% | 80.4% | Average score [15]: 0; Average score [16]: 0
22 | Cc1ccc(O)c(NCCCN2CCC(OC(c3ccccc3)c3ccc(Cl)cc3)CC2)c1 (stereo not drawn) | 86% | 53.6% | 0.084 µg/mL (≈ 0.181 µM) | 26% | 31.3% | 
23 | C[C@]12CCC(=O)C=C1CCC1[C@@H]2[C@@H](O)C[C@@]2(C)[C@H]1CC[C@]2(O)C(=O)CO (single isomer, unassigned) [HYDROCORTISONE] |  |  |  |  |  | Inhibition [23]: 6.99%; Inhibition [24]: -16.4%; ED50 [25]: 3.43 µg/mL (≈ 9.46 µM); ED50 [26]: 6.69 µg/mL (≈ 18.5 µM); ED50 [27]: 1.2 µg/mL (≈ 3.31 µM); ED50 [28]: 3.09 µg/mL (≈ 8.52 µM)
24 | Cc1c(C)c2c(c(C)c1O)CC[C@@](C)(CCC[C@H](C)CCC[C@H](C)CCCC(C)C)O2 [ALPHA-TOCOPHEROL] |  |  | 0.87 µg/mL (≈ 2.02 µM) |  |  | 
25 | CN(C)CCOC(c1ccccc1)c1ccccc1 [DIPHENHYDRAMINE] |  |  |  | 27.9% |  | ED50 [29]: >300 µg/mL; ED50 [30]: >300 µg/mL; ED50 [31]: >300 µg/mL; Inhibition [21]: 52.8%
26 | CC(C(=O)O)c1ccc(C(=O)c2cccs2)cc1 (stereo not drawn) [SUPROFEN] |  |  |  | -0.7% |  | ED50 [29]: 123.2 µg/mL (≈ 473 µM); ED50 [30]: 15.4 µg/mL (≈ 59.2 µM); ED50 [31]: >300 µg/mL; Inhibition [21]: 16.9%
